Experimental data from BindingDB's records for doi:10.1021/jm800789h (National Cancer Institute-Frederick, 2009).
*1 amine or outer side, *2 acyl side, *3 side chain or, on linkers, in order; H or OH if unused. Where a SMILES comes first, the peptide text is derived from it. [ ]: non-standard residue; d: D form. The star is where a group is joined. X2 = O=C(c1cc(N=C=S)ccc1-c1c2ccc(=O)cc-2oc2cc(O)ccc12)*; Achc(cis-1,4) = O=C([C@H]1CC[C@@H](N[*:1])CC1)[*:2]; Achc(trans-4) = O=C([C@H]1CC[C@H](N[*:1])CC1)[*:2]; Azetidine3carboxylic = O=C(C1CN([*:1])C1)[*:2]; Phac(3-amino) = O=C(Cc1cccc(N[*:1])c1)[*:2]; X3 = C=CCCN([C@@H](CC(C)C)C(=O)[*:2])[*:1]; pY = N[C@@H](Cc1ccc(OP(=O)(O)O)cc1)C(=O)O; X1 = O=C(C1CN([*:3])CCN1[*:1])[*:2]; Trx = NC[C@H]1CC[C@H](C(=O)O)CC1; X6 = O=C([C@H](O)CCN[*:1])[*:2]; X4 = O=C(CC(O)CN[*:1])[*:2]; 4Amb = NCc1ccc(C(=O)O)cc1; 4Abz = Nc1ccc(C(=O)O)cc1; NH(but-3-enyl) = C=CCCN*; Inp = O=C(O)C1CCNCC1

What was measured:
[1] = target: T1, SHC-transforming protein 1 (Homo sapiens, UniProt P29353); assay: Binding affinity to Shc Src homology 2 domain by fluorescence anisotropy
T1 sequence (P29353 whole entry): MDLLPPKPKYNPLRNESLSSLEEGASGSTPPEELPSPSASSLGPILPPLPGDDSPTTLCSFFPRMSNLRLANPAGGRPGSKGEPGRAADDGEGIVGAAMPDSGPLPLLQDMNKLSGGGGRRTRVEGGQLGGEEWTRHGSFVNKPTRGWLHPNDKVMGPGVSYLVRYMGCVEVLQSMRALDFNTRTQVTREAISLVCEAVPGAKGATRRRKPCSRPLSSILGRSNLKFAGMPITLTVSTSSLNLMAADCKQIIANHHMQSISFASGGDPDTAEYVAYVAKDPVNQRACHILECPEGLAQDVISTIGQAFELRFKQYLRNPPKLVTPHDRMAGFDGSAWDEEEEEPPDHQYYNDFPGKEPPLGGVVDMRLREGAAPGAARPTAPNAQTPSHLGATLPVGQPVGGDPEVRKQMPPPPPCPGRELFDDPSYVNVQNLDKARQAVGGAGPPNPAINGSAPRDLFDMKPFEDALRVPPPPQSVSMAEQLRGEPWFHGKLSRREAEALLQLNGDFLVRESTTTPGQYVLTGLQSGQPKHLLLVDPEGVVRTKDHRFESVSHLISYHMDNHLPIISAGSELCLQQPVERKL
How it was run: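 Direct binding: 5 nM N-terminal fluorescein-labelled peptide in 10 mM HEPES, 150 mM NaCl pH 7.5 with 10% (v/v) DMSO; Shc SH2 protein serially diluted from 100 μM. Excitation 485 nm, parallel and perpendicular emission at 535 nm. Kd from fitting anisotropy versus protein concentration to a single-site binding model.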

[2] = target: T1, SHC-transforming protein 1; assay: Displacement of FITC-tagged NH-(CH2)4-CO-phospho-tyrosine-glutamine-glycine-leucine-serine-amide from Shc Src homology 2 domain by fluorescence anisotropy competition assay
How it was run: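 Competition: preformed complex of 2 μM Shc SH2 protein with 10 nM FITC-labelled reference peptide in HEPES/NaCl pH 7.5 buffer, 10% DMSO; unlabelled peptides serially diluted from 500 μM. Anisotropy read at 485/535 nm. Fractional binding fitted with an order-3 spline with three knots; IC50 taken where the spline reaches one half.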

SMILES | Kd [1] [µM] | IC50 [2] [µM]
CC(C)C[C@H](NC(=O)CNC(=O)[C@H](CCC(N)=O)NC(=O)[C@H](Cc1ccc(OP(=O)(O)O)cc1)NC(=O)C1CN(C(=O)c2cc(N=C=S)ccc2-c2c3ccc(=O)cc-3oc3cc(O)ccc23)CCN1)C(=O)N[C@@H](CO)C(N)=O (stereo partly drawn) [4-((2S,5S,11S,14S)-1-amino-11-(3-amino-3-oxopropyl)-14-(4-(2-(6-hydroxy-3-oxo-3H-xanthen-9-yl)-5-isothiocyanatobenzoyl)piperazine-2-carboxamido)-2-(hydroxymethyl)-5-isobutyl-1,4,7,10,13-pentaoxo-3,6,9,12-tetraazapentadecan-15-yl)phenyl dihydrogen phosphate] (H-[X1](X2)[pY]QGLS-NH2) | 9.5 | 
CC(C)C[C@H](NC(=O)CNC(=O)[C@H](CCC(N)=O)NC(=O)[C@H](Cc1ccc(OP(=O)(O)O)cc1)NC(=O)c1ccc(CNC(=O)c2cc(N=C=S)ccc2-c2c3ccc(=O)cc-3oc3cc(O)ccc23)cc1)C(=O)N[C@@H](CO)C(N)=O [4-((2S,5S,11S,14S)-1-amino-11-(3-amino-3-oxopropyl)-14-(4-((2-(6-hydroxy-3-oxo-3H-xanthen-9-yl)-5-isothiocyanatobenzamido)methyl)benzamido)-2-(hydroxymethyl)-5-isobutyl-1,4,7,10,13-pentaoxo-3,6,9,12-tetraazapentadecan-15-yl)phenyl dihydrogen phosphate] ({X2-4Amb}-[pY]QGLS-NH2) | 12.3 | 
CC(C)C[C@H](NC(=O)CNC(=O)[C@H](CCC(N)=O)NC(=O)[C@H](Cc1ccc(OP(=O)(O)O)cc1)NC(=O)[C@H](O)CCNC(=O)c1cc(N=C=S)ccc1-c1c2ccc(=O)cc-2oc2cc(O)ccc12)C(=O)N[C@@H](CO)C(N)=O [4-((2S,5S,11S,14S)-1-amino-11-(3-amino-3-oxopropyl)-14-((R)-2-hydroxy-4-(2-(6-hydroxy-3-oxo-3H-xanthen-9-yl)-5-isothiocyanatobenzamido)butanamido)-2-(hydroxymethyl)-5-isobutyl-1,4,7,10,13-pentaoxo-3,6,9,12-tetraazapentadecan-15-yl)phenyl dihydrogen phosphate] (X2-[X6][pY]QGLS-NH2) | 9 | 
CC(C)C[C@H](NC(=O)CNC(=O)[C@H](CCC(N)=O)NC(=O)[C@H](Cc1ccc(OP(=O)(O)O)cc1)NC(=O)C1CN(C(=O)c2cc(N=C=S)ccc2-c2c3ccc(=O)cc-3oc3cc(O)ccc23)C1)C(=O)N[C@@H](CO)C(N)=O [4-((2S,5S,11S,14S)-1-amino-11-(3-amino-3-oxopropyl)-14-(1-(2-(6-hydroxy-3-oxo-3H-xanthen-9-yl)-5-isothiocyanatobenzoyl)azetidine-3-carboxamido)-2-(hydroxymethyl)-5-isobutyl-1,4,7,10,13-pentaoxo-3,6,9,12-tetraazapentadecan-15-yl)phenyl dihydrogen phosphate] (X2-[Azetidine3carboxylic][pY]QGLS-NH2) | 5.3 | 
CC(C)C[C@H](NC(=O)CNC(=O)[C@H](CCC(N)=O)NC(=O)[C@H](Cc1ccc(OP(=O)(O)O)cc1)NC(=O)[C@H]1CC[C@H](CNC(=O)c2cc(N=C=S)ccc2-c2c3ccc(=O)cc-3oc3cc(O)ccc23)CC1)C(=O)N[C@@H](CO)C(N)=O [trans-4-((2S,5S,11S,14S)-1-amino-11-(3-amino-3-oxopropyl)-14-(4-((2-(6-hydroxy-3-oxo-3H-xanthen-9-yl)-5-isothiocyanatobenzamido)methyl)cyclohexanecarboxamido)-2-(hydroxymethyl)-5-isobutyl-1,4,7,10,13-pentaoxo-3,6,9,12-tetraazapentadecan-15-yl)phenyl dihydrogen phosphate] ({X2-Trx}-[pY]QGLS-NH2) | 18 | 
CC(C)C[C@H](NC(=O)CNC(=O)[C@H](CCC(N)=O)NC(=O)[C@H](Cc1ccc(OP(=O)(O)O)cc1)NC(=O)[C@H]1CC[C@H](NC(=O)c2cc(N=C=S)ccc2-c2c3ccc(=O)cc-3oc3cc(O)ccc23)CC1)C(=O)N[C@@H](CO)C(N)=O [trans-4-((2S,5S,11S,14S)-1-amino-11-(3-amino-3-oxopropyl)-14-(4-(2-(6-hydroxy-3-oxo-3H-xanthen-9-yl)-5-isothiocyanatobenzamido)cyclohexanecarboxamido)-2-(hydroxymethyl)-5-isobutyl-1,4,7,10,13-pentaoxo-3,6,9,12-tetraazapentadecan-15-yl)phenyl dihydrogen phosphate] (X2-[Achc(trans-4)][pY]QGLS-NH2) | 25.4 | 
CC(C)C[C@H](NC(=O)CNC(=O)[C@H](CCC(N)=O)NC(=O)[C@H](Cc1ccc(OP(=O)(O)O)cc1)NC(=O)c1ccc(NC(=O)c2cc(N=C=S)ccc2-c2c3ccc(=O)cc-3oc3cc(O)ccc23)cc1)C(=O)N[C@@H](CO)C(N)=O [4-((2S,5S,11S,14S)-1-amino-11-(3-amino-3-oxopropyl)-14-(4-(2-(6-hydroxy-3-oxo-3H-xanthen-9-yl)-5-isothiocyanatobenzamido)benzamido)-2-(hydroxymethyl)-5-isobutyl-1,4,7,10,13-pentaoxo-3,6,9,12-tetraazapentadecan-15-yl)phenyl dihydrogen phosphate] ({X2-4Abz}-[pY]QGLS-NH2) | 23.9 | 
CC(C)C[C@H](NC(=O)CNC(=O)[C@H](CCC(N)=O)NC(=O)[C@H](Cc1ccc(OP(=O)(O)O)cc1)NC(=O)Cc1cccc(NC(=O)c2cc(N=C=S)ccc2-c2c3ccc(=O)cc-3oc3cc(O)ccc23)c1)C(=O)N[C@@H](CO)C(N)=O [4-((2S,5S,11S,14S)-1-amino-11-(3-amino-3-oxopropyl)-14-(2-(3-(2-(6-hydroxy-3-oxo-3H-xanthen-9-yl)-5-isothiocyanatobenzamido)phenyl)acetamido)-2-(hydroxymethyl)-5-isobutyl-1,4,7,10,13-pentaoxo-3,6,9,12-tetraazapentadecan-15-yl)phenyl dihydrogen phosphate] (X2-[Phac(3-amino)][pY]QGLS-NH2) | 0.77 | 
CC(C)C[C@H](NC(=O)CNC(=O)[C@H](CCC(N)=O)NC(=O)[C@H](Cc1ccc(OP(=O)(O)O)cc1)NC(=O)C1CCN(C(=O)c2cc(N=C=S)ccc2-c2c3ccc(=O)cc-3oc3cc(O)ccc23)CC1)C(=O)N[C@@H](CO)C(N)=O [4-((2S,5S,11S,14S)-1-amino-11-(3-amino-3-oxopropyl)-14-(1-(2-(6-hydroxy-3-oxo-3H-xanthen-9-yl)-5-isothiocyanatobenzoyl)piperidine-4-carboxamido)-2-(hydroxymethyl)-5-isobutyl-1,4,7,10,13-pentaoxo-3,6,9,12-tetraazapentadecan-15-yl)phenyl dihydrogen phosphate] ({X2-Inp}-[pY]QGLS-NH2) | 14.2 | 
C=CCCNC(=O)[C@H](CC(C)C)N(CCC=C)C(=O)CNC(=O)[C@H](CCC(N)=O)NC(=O)[C@H](Cc1ccc(OP(=O)(O)O)cc1)NC(C)=O [4-((2S,5S,11S)-2-acetamido-5-(3-amino-3-oxopropyl)-10-(but-3-enyl)-11-isobutyl-3,6,9,12-tetraoxo-4,7,10,13-tetraazaheptadec-16-enyl)phenyl dihydrogen phosphate] |  | 84
C=CCCNC(=O)[C@H](CO)NC(=O)[C@H](CC(C)C)N(CCC=C)C(=O)CNC(=O)[C@H](CCC(N)=O)NC(=O)[C@H](Cc1ccc(OP(=O)(O)O)cc1)NC(C)=O [4-((2S,5S,11S,14S)-2-acetamido-5-(3-amino-3-oxopropyl)-10-(but-3-enyl)-14-(hydroxymethyl)-11-isobutyl-3,6,9,12,15-pentaoxo-4,7,10,13,16-pentaazaicos-19-enyl)phenyl dihydrogen phosphate] (Ac-[pY]QG[X3]S-{NH(but-3-enyl)}) |  | 89
CC(C)C[C@H](NC(=O)CNC(=O)[C@H](CCC(N)=O)NC(=O)[C@H](Cc1ccc(OP(=O)(O)O)cc1)NC(=O)CC(O)CNC(=O)c1cc(N=C=S)ccc1-c1c2ccc(=O)cc-2oc2cc(O)ccc12)C(=O)N[C@@H](CO)C(N)=O (stereo partly drawn) [4-((2S,5S,11S,14S)-1-amino-11-(3-amino-3-oxopropyl)-14-(3-hydroxy-4-(2-(6-hydroxy-3-oxo-3H-xanthen-9-yl)-5-isothiocyanatobenzamido)butanamido)-2-(hydroxymethyl)-5-isobutyl-1,4,7,10,13-pentaoxo-3,6,9,12-tetraazapentadecan-15-yl)phenyl dihydrogen phosphate] (X2-[X4][pY]QGLS-NH2) | 8.6 | 
CC(C)C[C@H](NC(=O)CNC(=O)[C@H](CCC(N)=O)NC(=O)[C@H](Cc1ccc(OP(=O)(O)O)cc1)NC(=O)[C@H]1CC[C@@H](NC(=O)c2cc(N=C=S)ccc2-c2c3ccc(=O)cc-3oc3cc(O)ccc23)CC1)C(=O)N[C@@H](CO)C(N)=O [cis-4-((2S,5S,11S,14S)-1-amino-11-(3-amino-3-oxopropyl)-14-(4-(2-(6-hydroxy-3-oxo-3H-xanthen-9-yl)-5-isothiocyanatobenzamido)cyclohexanecarboxamido)-2-(hydroxymethyl)-5-isobutyl-1,4,7,10,13-pentaoxo-3,6,9,12-tetraazapentadecan-15-yl)phenyl dihydrogen phosphate] (X2-[Achc(cis-1,4)][pY]QGLS-NH2) | 0.5 | 
